In ChEMBL document CHEMBL2429794, “Tuning the antibacterial activity of amphiphilic neamine derivatives and comparison to paromamine homologues” (J Med Chem, 2013):
Values after ≈ are worked out from the molar mass of the structure shown.

Tests used:
Staphylococcus aureus [1] = experiment: microbe, parasite or virus in culture; settings: ATCC 25923, 24 h
Staphylococcus aureus [2] = experiment: Antibacterial activity against Staphylococcus aureus expressing aminoglycoside-3'-O-phosphoryltransferase after 24 hrs by geometric microdilution method; format: functional
Procedure, shortened: (§1)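 Broth cultures were incubated in plates at 37 °C, and growth was read as absorbance at 650 nm after 1, 4, 7 and 24 h. Ampicillin (16 mg/L) was the positive control and DMSO the negative control. Each MIC (μg/mL) is the average of at least three determinations.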

Staphylococcus aureus [3] = experiment: Antibacterial activity against Staphylococcus aureus expressing aminoglycoside-6'-N-acetyltransferase/2''-O-phosphoryltransferase after 24 hrs by geometric microdilution method; format: functional
Procedure, shortened: as §1

Staphylococcus aureus [4] = experiment: Antibacterial activity against fluoroquinolone-resistant Staphylococcus aureus 1199B expressing NorA efflux pump after 24 hrs by geometric microdilution method; format: functional
Procedure, shortened: as §1

Staphylococcus aureus [5] = experiment: Antibacterial activity against Staphylococcus aureus expressing aminoglycoside-[…] after 24 hrs by geometric microdilution method; format: functional
Procedure, shortened: as §1

Escherichia coli [6] = experiment: Antibacterial activity against Escherichia coli L58058.1 expressing ANT2''-1A after 24 hrs by geometric microdilution method; format: functional; settings: L58058.1, 24 h
Escherichia coli [7] = experiment: Antibacterial activity against Escherichia coli PAZ505H8101 expressing AAC6'-1B after 24 hrs by geometric microdilution method; format: functional; settings: PAZ505H8101, 24 h
Escherichia coli [8] = experiment: microbe, parasite or virus in culture; settings: ATCC 25922, 24 h
Acinetobacter lwoffii [9] = experiment: Antibacterial activity against Acinetobacter lwoffii AI.88-483 expressing APH3'-6A after 24 hrs by geometric microdilution method; format: functional; settings: AI.88-483, 24 h
Acinetobacter lwoffii [10] = experiment: Antibacterial activity against Acinetobacter lwoffii ATCC 17925 after 24 hrs by geometric microdilution method; format: functional; settings: ATCC 17925, 24 h
Pseudomonas aeruginosa [11] = experiment: Antibacterial activity against Pseudomonas aeruginosa ATCC 27853 after 24 hrs by geometric microdilution method; format: functional; settings: ATCC 27853, 24 h
Klebsiella pneumoniae = experiment: Antibacterial activity against Klebsiella pneumoniae ATCC 700603 after 24 hrs by geometric microdilution method; format: functional; settings: ATCC 700603, 24 h
Pseudomonas aeruginosa [12] = experiment: Antibacterial activity against Pseudomonas aeruginosa PA22 (PT629) expressing MexXY after 24 hrs by geometric microdilution method; format: functional
Pseudomonas aeruginosa [13] = experiment: Antibacterial activity against Pseudomonas aeruginosa F03 expressing AAC6'-2A after 24 hrs by geometric microdilution method; format: functional; settings: F03, 24 h
Staphylococcus aureus [14] = experiment: Antibacterial activity against vancomycin-resistant Staphylococcus aureus VRS2 after 24 hrs by geometric microdilution method; format: functional; settings: VRS2, 24 h
Procedure, shortened: as §1

Staphylococcus aureus [15] = experiment: Antibacterial activity against 14- and 15-membered macrolide-resistant Staphylococcus aureus expressing MsrA efflux pump after 24 hrs by geometric microdilution method; format: functional
Procedure, shortened: as §1

Staphylococcus aureus [16] = experiment: Antibacterial activity against healthcare-acquired methicillin-resistant Staphylococcus aureus ATCC 33592 after 24 hrs by geometric microdilution method; format: functional; settings: ATCC 33592, 24 h
Procedure, shortened: as §1

SMILES	MIC (Staphylococcus aureus [1]) [µg/mL]	MIC (Staphylococcus aureus [2]) [µg/mL]	MIC (Staphylococcus aureus [3]) [µg/mL]	MIC (Staphylococcus aureus [4]) [µg/mL]	MIC (Staphylococcus aureus [5]) [µg/mL]	MIC (Escherichia coli [6]) [µg/mL]	MIC (Escherichia coli [7]) [µg/mL]	MIC (Escherichia coli [8]) [µg/mL]	MIC (Acinetobacter lwoffii [9]) [µg/mL]	MIC (Acinetobacter lwoffii [10]) [µg/mL]	MIC (Pseudomonas aeruginosa [11]) [µg/mL]	MIC (Klebsiella pneumoniae) [µg/mL]	MIC (Pseudomonas aeruginosa [12]) [µg/mL]	MIC (Pseudomonas aeruginosa [13]) [µg/mL]	MIC (Staphylococcus aureus [14]) [µg/mL]	MIC (Staphylococcus aureus [15]) [µg/mL]	MIC (Staphylococcus aureus [16]) [µg/mL]
CCCCCCCCCCCCCCCCCCO[C@@H]1[C@@H](N)[C@@H](O[C@H]2[C@H](O)[C@@H](O)[C@H](N)C[C@@H]2N)O[C@H](CN)[C@H]1O	> 128	> 128	> 128	> 128	> 128												
NC[C@H]1O[C@H](O[C@H]2[C@H](O)[C@@H](OCc3ccccc3)[C@H](N)C[C@@H]2N)[C@H](N)[C@@H](OCc2ccccc2)[C@@H]1O	> 128	> 128	> 128	> 128	> 128												
NC[C@H]1O[C@H](O[C@H]2[C@H](O)[C@@H](O[C@H]3O[C@H](CO)[C@@H](O)[C@H](N)[C@H]3O)[C@H](N)C[C@@H]2N)[C@H](N)C[C@@H]1O [TOBRAMYCIN]						64 (≈ 137 µM)	32 (≈ 68.4 µM)	0.5 (≈ 1.07 µM)	1 (≈ 2.14 µM)	0.5 (≈ 1.07 µM)	0.5 (≈ 1.07 µM)	4 (≈ 8.56 µM)	1 (≈ 2.14 µM)	128 (≈ 274 µM)			
NC[C@H]1O[C@H](O[C@H]2[C@H](O)[C@@H](OCCCc3ccc4ccccc4c3)[C@H](N)C[C@@H]2N)[C@H](N)[C@@H](OCCCc2ccc3ccccc3c2)[C@@H]1OCCCc1ccc2ccccc2c1	> 128	32 (≈ 38.7 µM)	64 (≈ 77.4 µM)	> 128	128 (≈ 155 µM)	> 128	32 (≈ 38.7 µM)	128 (≈ 155 µM)			128 (≈ 155 µM)		128 (≈ 155 µM)	64 (≈ 77.4 µM)	> 128	32 (≈ 38.7 µM)	128 (≈ 155 µM)
NC[C@H]1O[C@H](O[C@H]2[C@H](O)[C@@H](OCc3ccccc3)[C@H](N)C[C@@H]2N)[C@H](N)[C@@H](OCc2ccccc2)[C@@H]1OCc1ccccc1	> 128	> 128	> 128	> 128	> 128	> 128	> 128	> 128	> 128	> 128	> 128	> 128	> 128	> 128	64 (≈ 108 µM)		> 128
CCCCO[C@@H]1[C@@H](N)[C@@H](O[C@H]2[C@H](O)[C@@H](OCCCC)[C@H](N)C[C@@H]2N)O[C@H](CN)[C@H]1O	> 128	> 128	128 (≈ 295 µM)	> 128	> 128	> 128	> 128	> 128	> 128	64 (≈ 147 µM)	> 128	> 128	> 128	> 128	> 128		> 128
CCCCO[C@@H]1[C@@H](N)[C@@H](O[C@H]2[C@H](O)[C@@H](OCCCC)[C@H](N)C[C@@H]2N)O[C@H](CN)[C@H]1OCCCC	> 128	> 128	> 128	> 128	> 128	> 128	> 128	> 128	> 128	> 128	> 128	> 128	> 128	> 128	> 128		> 128
NC[C@H]1O[C@H](O[C@H]2[C@H](O)[C@@H](OCc3ccc4ccccc4n3)[C@H](N)C[C@@H]2N)[C@H](N)[C@@H](OCc2ccc3ccccc3n2)[C@@H]1OCc1ccc2ccccc2n1	128 (≈ 172 µM)	64 (≈ 85.8 µM)	128 (≈ 172 µM)	> 128	> 128	> 128	> 128	> 128	> 128	128 (≈ 172 µM)	> 128	> 128	> 128	> 128	64 (≈ 85.8 µM)		64 (≈ 85.8 µM)
N[C@H]1[C@@H](O[C@H]2[C@H](O)[C@@H](OCc3cccc4ccccc34)[C@H](N)C[C@@H]2N)O[C@H](CO)[C@@H](O)[C@@H]1OCc1cccc2ccccc12	32 (≈ 53 µM)	32 (≈ 53 µM)	64 (≈ 106 µM)	64 (≈ 106 µM)	32 (≈ 53 µM)	128 (≈ 212 µM)	64 (≈ 106 µM)	128 (≈ 212 µM)	> 128	128 (≈ 212 µM)	64 (≈ 106 µM)	128 (≈ 212 µM)	> 128	128 (≈ 212 µM)		64 (≈ 106 µM)	32 (≈ 53 µM)
